Results published in ChEMBL document CHEMBL4024713, “Novel aryl piperazines for alleviation of 'andropause' associated prostatic disorders and depression” (Eur J Med Chem, 2017).
pEC50: −log10 of the molar value. The source made the active and inactive calls. The calls are words filed in the database; no cut-off is given here.

Key:
[1] = Tmax in Sprague-Dawley rat serum at 10 mg/kg, po administered as single dose by LC-MS/MS analysis; type: ADME, organism-based
Procedure, shortened: (§1)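 Male Sprague Dawley rats (250 ± 25 g), fasted overnight (12-16 h), n = 3 per time point; single 10 mg/kg dose orally by feeding needle, or iv from DMSO solution. Serum, prostate and hypothalamus collected up to 48 h post oral dose; hypothalamus from three rats pooled. LC-MS/MS (MRM, phenacetin internal standard), linear 5-400 ng/mL; noncompartmental and compartmental analysis.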

[2] = Ratio of drug level in prostate to serum in Sprague-Dawley rat at 10 mg/kg, po administered as single dose by LC-MS/MS analysis; type: ADME, organism-based; procedure, shortened: as §1
[3] = Clearance in Sprague-Dawley rat prostate at 10 mg/kg, po administered as single dose by LC-MS/MS analysis; type: ADME, organism-based, Prostate gland; settings: in vivo; procedure, shortened: as §1
Mus musculus [4] = assay: Toxicity in Swiss albino mouse assessed as latency time to fall at 20 mg/kg, po measured at 1 hr interval for 4 hrs by rotarod test; type: organism-based; settings: in vivo
Procedure, shortened: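 Mice trained on the rotarod (5 to 10 rpm), 2 min trials, 3 per day for two days. On day 3, tested before oral dosing and at 1, 2, 3 and 4 h after, recording latency to fall.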

Serum = assay: Volume of distribution at steady state in Sprague-Dawley rat serum at 10 mg/kg, po administered as single dose by LC-MS/MS analysis; type: ADME, organism-based; settings: in vivo; procedure, shortened: as §1
[5] = AUClast in Sprague-Dawley rat serum at 10 mg/kg, iv administered as single dose by LC-MS/MS analysis; type: ADME, organism-based; design: dose 10 mg/kg, route intravenous, time 0 - last; procedure, shortened: as §1
Hypothalamus [6] = assay: Volume of distribution at steady state in Sprague-Dawley rat hypothalamus at 10 mg/kg, po administered as single dose by LC-MS/MS analysis; type: ADME, organism-based; settings: in vivo; procedure, shortened: as §1
[7] = Volume of distribution at steady state in Sprague-Dawley rat prostate at 10 mg/kg, po administered as single dose by LC-MS/MS analysis; type: ADME, organism-based, Prostate gland; settings: in vivo; procedure, shortened: as §1
Rattus norvegicus [8] = assay: Anti-androgenic activity in citral-induced prostatic hyperplasia Sprague-Dawley rat model assessed increase in distinction between stromal and acinar compartments at 10 mg/kg, po administered once daily coadministered with citral for 21 days measured 24 hrs last post dose by hematoxyline and eosin stainig based light microscopic analysis; type: functional, organism-based
Procedure, shortened: (§2)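 Adult male Sprague-Dawley rats (250-280 g, n = 5), citral 100 mg/kg orally once daily for 28 days. From day 8, compound or flutamide at 10 mg/kg orally once daily for the remaining 21 days. Prostate weight is expressed relative to the citral group (100%). Prostates fixed in 10% formalin; 5 μ sections stained with H&E, examined by light microscopy.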

Rattus norvegicus [9] = assay: Toxicity in citral-induced prostatic hyperplasia Sprague-Dawley rat model assessed as effect on seminal vesicle weight at 10 mg/kg, po administered once daily coadministered with citral for 21 days measured 24 hrs last post dose; type: organism-based; settings: in vivo
Rattus norvegicus [10] = assay: Anti-androgenic activity in citral-induced prostatic hyperplasia Sprague-Dawley rat model assessed as prostate weight at 10 mg/kg, po administered once daily coadministered with citral for 21 days measured 24 hrs last post dose (reference value: 100%); type: functional; procedure, shortened: as §2
[11] = Cmax in Sprague-Dawley rat prostate at 10 mg/kg, po administered as single dose by LC-MS/MS analysis; type: ADME, organism-based, Prostate gland; design: dose 10 mg/kg, route oral; procedure, shortened: as §1
Mus musculus [12] = assay: Anti-depressant like activity in Swiss albino mouse assessed as reduction in immobility time at 20 mg/kg, po administered 60 mins prior to test measured for 5 mins by forced swim test relative to control; type: functional; design: scale not given: the % may be the effect or the level left
Procedure, shortened: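 Male Swiss albino mice (20-25 g); compound 20 mg/kg, imipramine 60 mg/kg or fluoxetine 20 mg/kg given orally in 1% gum acacia (10 mL/kg). After 60 min: 15 min pre-swim in a water cylinder (10 cm depth, 25 ± 1 °C), then retest at 24 h. Immobility recorded for 5 min after 1 min acclimatization; N = 7-9, mean ± SEM, unpaired t-test.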

[13] = Clearance in Sprague-Dawley rat serum at 10 mg/kg, po administered as single dose by LC-MS/MS analysis; type: ADME, organism-based; procedure, shortened: as §1
DU-145 = assay: Cytotoxicity against human DU145 cells after 24 hrs by MTT assay; type: functional, cell-based; settings: DU-145, 24 h
PC-3 = assay: Cytotoxicity against human PC3 cells after 24 hrs by MTT assay; type: functional, cell-based; settings: PC-3, 24 h
Hypothalamus [14] = assay: Clearance in Sprague-Dawley rat hypothalamus at 10 mg/kg, po administered as single dose by LC-MS/MS analysis; type: ADME, organism-based; settings: in vivo; procedure, shortened: as §1
[15] = Half life in Sprague-Dawley rat serum at 10 mg/kg, po administered as single dose by LC-MS/MS analysis; type: ADME, organism-based; procedure, shortened: as §1
Mus musculus [16] = assay: Anti-depressant like activity in Swiss albino mouse assessed as reduction in immobility time at 20 mg/kg, po measured for 5 mins by tail suspension test; type: functional, organism-based
Procedure, shortened: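 Male Swiss albino mice dosed orally in 1% gum acacia; imipramine as standard. Each mouse suspended by the tail with tape to a horizontal bar 60 cm above the table. Immobility (no limb or body movement other than respiration) recorded for 5 min after 1 min acclimatization; N = 5.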

[17] = Volume of distribution at steady state in Sprague-Dawley rat serum at 10 mg/kg, iv administered as single dose by LC-MS/MS analysis; type: ADME, organism-based; settings: read-out: Vdss; procedure, shortened: as §1
[18] = Half life in Sprague-Dawley rat serum at 10 mg/kg, iv administered as single dose by LC-MS/MS analysis; type: ADME, organism-based; procedure, shortened: as §1
[19] = Cmax in Sprague-Dawley rat serum at 10 mg/kg, iv administered as single dose by LC-MS/MS analysis; type: ADME, organism-based; design: dose 10 mg/kg, route intravenous; procedure, shortened: as §1
[20] = Ratio of drug level in hypothalamus to serum in Sprague-Dawley rat at 10 mg/kg, po administered as single dose by LC-MS/MS analysis; type: ADME, organism-based; procedure, shortened: as §1

Tmax [1]: 1 h | Kp [2]: 11.8 | CL [3]: 0.3 g/h/kg | Vdss (Serum): 23.7 L/kg | AUC(0-t) [5]: 2500 ng·h/mL | Vdss (Hypothalamus [6]): 6.6 g/kg | Vdss [7]: 3.6 g/kg | Cmax [11]: 572 ng/g | CL/F [13]: 65 mL/min/kg | CL (Hypothalamus [14]): 0.8 g/h/kg | half-life [15]: 5.4 h | Vd [17]: 28.3 L/kg | half-life [18]: 5.2 h | Cmax [19]: 520 ng/mL | Kp [20]: 4.6
Structure (SMILES): c1ccc(N2CCN(CCCN3CCN(c4ccccn4)CC3)CC2)nc1
Time (Mus musculus [4]): 120 s | Activity (Rattus norvegicus [8]): Active | Activity (Rattus norvegicus [9]): Non-Toxic | Activity (Rattus norvegicus [10]): 53.8% | Activity (Mus musculus [12]): 69.4% | pEC50 (DU-145): < 4.10 | pEC50 (PC-3): < 4.10 | Activity (Mus musculus [16]): Active
